Assay results from the EternaBench riboswitch data.

Test system: MS2 coat protein
Assay: apparent Kd, MS2 coat protein; higher = weaker binding; RNA-MaP array; FMN 200 µM where present
Summary of the method: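 The apparent Kd is reported as the median of filtered per-cluster binding-curve fits. To get these curves, designs transcribed by stalled E. coli RNA polymerase on Illumina sequencing-chip clusters were titrated with SNAP-549-labelled MS2 coat protein from 0.7 or 1.5 nM, doubling to 3 µM. Titrations were run without and then with constant ligand in 100 mM Tris-HCl pH 7.5, 80 mM KCl, 4 mM MgCl2, BSA, DTT, yeast tRNA and Tween-20, and green signal was normalised to red-channel RNA signal and control-cluster median Fmax.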

[1] = designed as: ON switch for flavin mononucleotide, no ligand
[2] = ligand present: flavin mononucleotide, designed as: ON switch for flavin mononucleotide
[3] = designed as: OFF switch for flavin mononucleotide, no ligand
[4] = ligand present: flavin mononucleotide, designed as: OFF switch for flavin mononucleotide

Sequence	apparent Kd [1]	apparent Kd [2]	apparent Kd [3]	apparent Kd [4]
GUUGACAGCACAGGAUAUGCGCAGUCUAUAUCACAUGAGGAUCACCCAUGUCGGCAACAGACCGAGCAGAAGGGUGCGAGUGUG	235 nM	39.7 nM		
CCUGAGUCAGGAUAUUGUACCGGCCUGAAGCCAGACCGACCCAAGAAGGGACAUGAGGAUCACCCAUGUGAAAA			23.1 nM	24.7 nM
AAUCAUUAUCGUUAUUUAUAUUAUUCAGAAGGACAAUUAAUAGCACAUGAGGAUCACCCAUGUUUGUAGGAUAUGAUGUUAUAC	15.2 nM	7.95 nM		
AAAAAAAAAAGUGAGGAUAUGGGAAAAUUAACAUGAGGAUCACCCAUGUGAUAAAAAAAAAAAAACCAGAAGGUACAAAAAAAAAA	69.5 nM	26.4 nM		
AGAAACUACGAGAAGGACAUAUGAUUAAGACGAAACAUGAGGAUCACCCAUGUAGGAUAUCGUAGUUUCAGGAUCGUGAGAUCA			7.21 nM	17.8 nM
AGUAAGAUGCAGAAGGUGUCAGCGAGAGCUGCGACAUGAGGAUCACCCAUGUACACGUGAGUGUACAAGGAUAUGCAUCUUACA	1090 nM	431 nM		
GUGUACAGAGGAUAUACAUGAGCAUGGAAACAUGCAUCCUCACAUGAGGAUCACCCAUGUAGAAGGCUGUACAC			26.6 nM	31.6 nM
UAGCGCUGUCGAGAGGAUAUGCGGUGAUGGACAUGAGGAUCACCCAUGUUAGCGAUAGCAUUACGGUAGAAGGCUCUACAGCUGU	245 nM	36 nM		
UUUCCAUAGAUAGGAUAUCAGUUUACAUGAGGAUCACCCAUGUUCUCUUUGGUUAUAAUUAUAUCUGAGAAGGAUCUUGAUGAA	29.6 nM	26.3 nM		
AACUAACAUGAGGAUCACCCAUGUCAGGAUAUGCAACGAUCGAUCGAUCGAUCGAUCAGCAGAAGGGACACUAA			20.1 nM	36 nM
UGAUAGGACAGAGGAUAUACGUGCUAGAGAUACUAGCUACAAAUCCUUACAUGAGGAUCACCCAUGUAGAAGGCUGUCCUAUCU			19.3 nM	39.4 nM
UGAGCAUGAGGAUAUACAAGGCGUGCCGUAGCACGAGGUCUACAUGAGGAUCACCCAUGUAGAAGGCAUGUUCU			16.8 nM	36.9 nM
UUCAUGUGAGGAUAUAGUACUCCUUCUAUUAUUAUUGAGUAUUAGAAGGCACAUGAGGAUCACCCAUGUAGUAC			29.8 nM	43.4 nM
AAAUUUAACGAAGGAUAUGCUUACAUGAGGAUCACCCAUGUGUGCCUUGUGAUGCUGAUUAGGUUGCAGAAGGUCGUAUACAUA			135 nM	174 nM
UAUUAUCACGAAGGAUAUGCUGACAUGAGGAUCACCCAUGUAUGUAUAUUGGUCCAGCGUAUUUAGCAGAAGGUCGUGAGUAAA			45.4 nM	73.5 nM
AUGUGGUUCCCGGCCGUCGUGUACGAGGAUAUCCUCGAACAUGAGGAUCACCCAUGUAACGUUGUGGAGAAGGCGUACGCUCGG	31.3 nM	5.48 nM		
AGCAUGUAAGGAUAUGUAACGCGGCUUUCAUUCGCCGUCCCACAGAAGGUACAUGAGGAUCACCCAUGUGCUCC			38.1 nM	87.6 nM
AUCAGCUCGUCAGGAUAUACGUCCCUGCGUCAGCAGUGUGGUAAGAUCACAUGAGGAUCACCCAUGUAGAAGGGACGAGCUGAU			22.9 nM	312 nM
GAACUAAAGCAUAGCUUUAGUCGUACAUGAGGAUCACCCAUGUAGGAUAUGGUAGGCAUAGCUUACUAGAAGGAUAGAGUGAUC			294 nM	82.4 nM
AGAAAGAAGCAAGGAUAUUGUAAGGUUAAUGUACAAGAAGGUGCUGUUUAUGUCUCUUAACAUGAGGAUCACCCAUGUUUUGGU	19.2 nM	18.8 nM		
UGCCGCAACAACACGGCAUCACAUGAGGAUCACCCAUGUUCACAGGAUAUGCGAUAGCCAACGAAGCAGAAGGGUGAUUACUUA	31.9 nM	215 nM		
GCAGCACAGUAUUACAUGAGGAUCACCCAUGUCGAUUGAGAUGAGGAUAUGCAUCGAAUGAAGUUGCAGAAGGCAUUGUGCUGC	10.9 nM	5.94 nM		
AUUAAACAUGAGGAUCACCCAUGUCAACAAAGUCGAGGAUAUGGGCAAUUAAAAUAAGAACCAGAAGGCGAAUAAU	340 nM	35.4 nM		
UCAUACGGUGAGGAUAUCUCCGCUAAAGUGUGUAGAGAAGGCGCUACAUGAGGAUCACCCAUGUUUAUGGGCAG			403 nM	228 nM

Sequence	apparent Kd [1]	apparent Kd [2]	apparent Kd [3]	apparent Kd [4]
UGAUAGCACAGAGGAUAUGCGUAGUGUUAUCUCUACAUGAGGAUCACCCAUGUAGAAGGCUGUGCUAUCUAAGUCGGAAACGAC			5.95 nM	9.9 nM
GCACUGGAUGUAGGAUAUCAGGACGAUAAGUCCUGAGAAGGACAUGAGGAUCACCCAUGUGCUCAAUAACCAGUGCAUAAUAUA			14.5 nM	20.3 nM
AAUCACAUGAGGAUCACCCAUGUGCCAGAAGGCACAAAUCUGCCUGGUGCGCCCGGGCUUCUCUGUGAGGAUAUGGAAAAGAAG	309 nM	76 nM		
CUUUUGUGAGGAUAUUCGUAGUAGGUAAAUAAAACUAUUACGGAGAAGGCACAUGAGGAUCACCCAUGUUCCUU			18.1 nM	54.2 nM
GGACAUGGGAAACCACAUGGAGAUAAGGAUAUAUAGAUGACAUGAGGAUCACCCAUGUAUGGCGAAUAGAAGGUAUGAGUGUGA	153 nM	16.2 nM		
GGGCUGUCAGGAUAUCUCGGGCUCGGGUAAACUCGGGCUCGGGAGAAGGGACAUGAGGAUCACCCAUGUGGCCC			30.4 nM	33 nM
AAUUUGUGAAAAUUACAUGAGGAUCACCCAUGUUAGGGAAUGCAGGAUAUGUGGAAUAUUAUUUAACAGAAGGGCAAUAAUUUU	56.3 nM	41.6 nM		
AAAGAACUAGGAUAUACAUGAGGAUCACCCAUGUGCAGCUUAACGGCUCACACCUUAUGUAGAAGGAGUGACCG			16 nM	19.3 nM
GCAGACGUGGUGAGGAUAUGCUCUACCUCGGUAGAGCAGAAGGCACAUGAGGAUCACCCAUGUGGCUCCUCAUU			15.9 nM	21 nM
CACUGCAAUGUAGGAUAUCGACUGGAAUACAGUCGAGAAGGACAUGAGGAUCACCCAUGUACUUUGAGUGAAUAAUAAGCAGUG			15.9 nM	59.4 nM
AGAUGACAAAGUCAUCUCGCUUUGACAUGAGGAUCACCCAUGUAGGAUAUAUUAAUCAAAGAUUAAUAGAAGGACAUGUUUCUG			87.1 nM	172 nM
GCCUUAUCGGUCAGGAUAUACACCCGUCAGUUGUUGUAGAAGGGACAUGAGGAUCACCCAUGUACAUUACAUUG			21.8 nM	45.5 nM
UGGUGAAGUGUAGGAUAUGGAGGUGGGUUUUGGCCAGAAGGACAUGAGGAUCACCCAUGUGGUAGAGGGUUGGCGGUGGCCCGU			16 nM	13.7 nM
UGGACCGAGCUAUCGGUUGACUCGGAGGAUAUGACAUGAGGAUCACCCAUGUGGGAUCUAAAUUGUCAGAAGGCUGGUUCUGGG			675 nM	229 nM
ACGCCCUGAGGAUAUCUUUUCCCGUACAUGAGGAUCACCCAUGUUUUCCUCCGUGCUUCGAGAGAAGGCAGGCCCA			807 nM	436 nM
UUUGGGCCCUCAUCCCUCGACACAUGAGGAUCACCCAUGUGCAGAAGGUGGAGACCCGAGGUCGCCAAGGAUAUGCAAUGGGAC			15.8 nM	10.2 nM
AUCGGUCCGUAGAAGGGUGACAUGAGGAUCACCCAUGUGCCGUGUGCAUUUAUGCCUCCACGGCCACAGGAUAUACGGAGUUGA	80.1 nM	39.1 nM		
GCGUACAUAUCAGGAUAUCAUUGAAUGGAUUAACUCAGUGAAUACAUGAGGAUCACCCAUGUUCUUGAGAAGGGAUUACUACGC			21 nM	96.5 nM
UCAUCUUGUCGAGGAUAUAUUAACAUGACAUGAGACACAUGAGGAUCACCCAUGUAUUUUUUUUUAUAGAAGGCGACUAUAUGU	32.6 nM	52.9 nM		
GGAUAGGACAGAGGAUAUACGUGCUAGAGAUAUUAGCAAAAUUUCCUCACAUGAGGAUCACCCAUGUAGAAGGCUGUCCUAUCG			19.4 nM	328 nM
CGCGAAUUACAGAAGGGACAAGGGAUAAAACCCAGGUCUUGCAGUAGACAUGAGGAUCACCCAUGUCAGGAUAUGUAGAGAGUU			17.2 nM	95.5 nM
AAAACAUGAGGAUCACCCAUGUAAAGAUCUGUUAAUAGAAGUGAGGAUAUACUAAAUUUUAGGUAGUAGAAGGCACUGGGUACA	23.4 nM	27.4 nM		
UGUUGUAUUACAGGAUAUCUAGUAUUUUUAUUCAGAGAAGGGUAUUCACAUGAGGAUCACCCAUGUAUAUACGAGGAAGUUGUG	45.2 nM	46.2 nM		
GAGGAACAUGAGGAUCACCCAUGUGAGGAUAUGCAUAGUGAGGUAGUAGACGUUUAUUGCAGAAGGUACACUGA			27.4 nM	27.8 nM
